Data reported in ChEMBL document CHEMBL1629485, “Lead identification of conformationally restricted β-lactam type combretastatin analogues: synthesis, antiproliferative activity and tubulin targeting effects” (Eur J Med Chem, 2010).

Assays:
Type in all cases: functional
[1] = system: MDA-MB-231; assay: Cell cycle arrest in estrogen receptor deficient human MDA-MB-231 cells assessed as accumulation at sub-G1 phase at 10 uM after 48 hrs using propidium iodide staining by flow cytometry relative to control
In short: (§1)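 MDA-MB-231 cells in DMEM with 10% FBS and 2 mM L-glutamine, seeded at 18 × 10⁴ cells/mL. Exposed to test agent at the stated final concentration, or to 1% (v/v) ethanol vehicle, for 24, 48 or 72 h. Harvested by scraping and centrifugation, then RNase A treatment and propidium iodide DNA staining for at least 30 min at 37 °C. 10,000 cells per sample read at 488 nm by flow cytometry; mean ± SD of three experiments.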

[2] = system: MDA-MB-231; assay: Cell cycle arrest in estrogen receptor deficient human MDA-MB-231 cells assessed as accumulation at G1 phase at 1 uM after 24 hrs using propidium iodide staining by flow cytometry relative to control; in short: as §1
[3] = system: MDA-MB-231; assay: Cell cycle arrest in estrogen receptor deficient human MDA-MB-231 cells assessed as accumulation at G1 phase at 100 nM after 48 hrs using propidium iodide staining by flow cytometry relative to control; in short: as §1

With `COc1ccc(C2CC(=O)N2c2cc(OC)c(OC)c(OC)c2)cc1O` (stereo not drawn) the Activity [1] was 51.27%, the Activity [2] was 19.22% and the Activity [3] was 10.76%.
